# Experimental data: the RNAGym collection of RNA variant scans (doi:10.1126/science.aae0568)
# Variants at the floor of the assay were thinned out.
# B1: tRNA (parent)
# chain: GUUCCGUUGGCGUAAUGGUAACGCGUCUCCCUCCUAAGGAGAAGACUGCGGGUUCGAGUCCCGUACGGAACG
# Variants of: B1
# Assay: yeast fitness relative to wild type (ratio to wild type); higher = fitter; tRNA-Arg(CCU), competitive growth, 37 C, YPD
# How it was run: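 Start and end populations of a pooled competition were compared by 100-nucleotide paired-end sequencing of gene amplicons. The Saccharomyces cerevisiae strains carried tRNA-Arg(CCU) gene variants at the native genomic locus, synthesised with a 3% per-site mutation rate at 69 sites, and competed in YPD at 37°C for 24 hours in six parallel replicates. Darwinian fitness relative to wild type was based on the change in genotype frequencies. Genotypes required ≥ 100 starting reads, and estimates < 0.5 were set to 0.5.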
row,Variant,yeast fitness
1,GAUCCGUUGGCGUAAUGGUAACGCGUUUCCCUCCUCAGGAGAAGACUGCGGGUUCGAGUCCCGUACGGAACG,≤ 0.5
2,GAUCCGUUGGCGUAAUGGUAACGCGUUUCCCUCCUGAGGAGAAGACUGCGGGUUCGAGUCCCGUACGGAACG,0.578
3,GAUCCGUUGGCGUAAUGGUAACGCGUCUCCCUCUUAAGGAGAAGACUACGGGUUCGAGUUCCGUACGGAACG,0.602
4,GAUCCGUUGGCGUAAUGGUAACGCGUCUCCCUCCUAAGGAGAAGAAUGCGGGUUCGAGUCCCGUACGGAACG,1.03
5,GAUCCGUUGGCGUAAUGGUAACGCGUCUACCUCCUAAGGAGAAGACUGCGGGUUCGAGUCCCGUACGGAACG,0.625
6,GAUCGGUUGGCGUAAUCGUAACGCGUCUCCCUCCUAAGGAGAAGACUGCGGGUUCCGGUCCCGUACGUAACG,0.558
7,GAUCCGUUGGCGUAAUGGUAACGCGUCUCACUCCUAAGGAGAAGACUGCGGGUUCGAGUCCCGUACGGAACG,0.819
8,GAUCAGUUGGCGUAACGGUAACGCGUCUCACUCCUAAGGAGAAGACUGCGGGUUCGAGUCCCGUACGGAACG,≤ 0.5
9,GAUCGGUUGGCGUAAUGGUAACGUGUCUCGCUCCUAAGGAGAAGACUGCGGGUUCGAGUCCCGUACGAAACG,≤ 0.5
10,GAUCCGUUGGCGUAAUGGUAACGCGUCUCCCUCCUAAGGAGAAGAAUGCGGGUUCGAAUCCCGUACGGAACG,0.622
11,GAUCCGUUGGCGUAAUGGUAACGGGUCUCCCUCCUAAGGAGAUGAUUGCGGGUUCGAGUCCCGUACGGAACG,0.542
12,GAUCUGUUGGCGUAAUGGUAACGCGUCUGCCUCCUAUGGAGAAGACUGCGGGUUCGAGUCCCGUGCGGAACG,≤ 0.5
13,GAUCCGUUGGAGUGAUGGUAACGCGUCUUCCUCCUAAGGAGAAGACUGCGGGUUCGAGUCCCGUACGUAACG,0.564
14,GAUCCGUUGGGGUAAUGGUAACGCGUCUCCCUCCUAAGGAGUAGACUGCGGGUUCGAGUCCCGUACGGAACG,≤ 0.5
15,GAUCCGUUGGCGUAAUGGUAACGCGUCUCCCUUUUAAAGAGAAGACUGCGAGUUAGAGUCCCGUUCGGAACG,≤ 0.5
16,GAUCGGUUGGCGUAAUGGUAACGCGUCUCCCUCCUAACGAGAAGACUGCGGGUUCGAGUCCCGUACGGAACG,≤ 0.5
17,GAUCCGUUGGCGUAAUGGUAAGGCGUCUCCCUCCUAAGGAGAAGACUGCGGGUUCGAGUCCUCUACGGAACG,≤ 0.5
18,GAUCCGUUGGGGUAAUGGUAACGCGUCUCCCUCCUAAGGAGAAGACUGCGGGUUCGUGUCCCGUAUGGAACG,0.588
19,GAUCCGUUGGUGUAAUGGUAACACGUCUGCCUCCUAAGGAGAAGACUGCGGGUUCGAGUCCCGUACGGAACG,0.527
20,GAUCUGUUGGCGUAAUGGUAACGCGUCUCCCUCCUAAGGAGAAGACUGCGGGUUCGAGUCCCGUUCGGUACG,0.614
21,GAUCCGUUGGCGUAAUGGUAACGUGUCUCCCUCCUAAGGAGAAGACUGCGGGUUCGAGUCCCGUACGGACCG,0.894
22,GAUCGGUUGGCGUAAUGGUAACGCGUCUCCCUCCUAAGGAGAAGACUGCGGGUUCGAGUCCCGUACGGAACG,0.728
23,GAUCUGUUGGCGUAAUGGUAACGCGUCUCCCUCCUAAGGAGAAGACUGCGGGUUCGAGUCCCGUACGGAACG,0.906
24,GAUCUAUUGGCGUAAUGGUAACGCGUCUCCCUCCUAAGCAGAAGACUGCGGGUUCGAGUACCGUACGGAACG,≤ 0.5
25,GAUCCGUUGGUGUAAUGGGAACGCGUCUCCCUCCUAAGGAGUAGACUACGGGUUCGAGUCCCGUACGGAACG,≤ 0.5

row,Variant,yeast fitness
1,GAUCCGUUGGCGUAAUGGUAACGUGUCUCCCUCCUAAGGAGAAGUCUGCGGGUUCGAGUCCCGUACAGAACG,≤ 0.5
2,GAUCCGUUGGCGUAAUGGUAACGCGUCUGCCUCAUAAGGAGAAGACUGCGGGUUCGAGUGCCGUACGGAACG,≤ 0.5
3,GAUCCGUUGGCGUAAUGGUAACGCGUCUCCCUCGUGAGGAGAUGACUGCGGGUUCGAGUCCCGUACGGAACG,≤ 0.5
4,GAUCUGUUGGCGUAAUGGUAACGCGUCUCCCUCCUAAAGAGAAGACUGCGGGUUAGAGUCCCGUACGGAACG,≤ 0.5
5,GAUCAGUUGGCGUAAUGGUAACGCGUCUCCCUCCUAAGGAGAAGACUGCGGCUUCGAGUCCCGUACGGAACG,≤ 0.5
6,GAUCCGUUGGCGUAAUGGUAACGCGUCUCCGUCCUAAGGAGAAGACUGCGGGUUCGAGUCCCGUGCGGAACG,0.642
7,GAUCCGUUGGCGUAAUGGUAACGCGUCUCUCUCCUAAGGAGGAGACUGCGGGUUCGAGUGCGGUGUGGAACG,≤ 0.5
8,GAUCCGUUGGGGUAAUGGUAACGCGUGUCCCUCCUAAGGAGAAGACUGCGGGUACGAGUCCCGUACGGAACG,≤ 0.5
9,GAUCUGUUGGCGUAAUGGUAACGCGUCUCCCUCCUAAGCAGAAGACUGCGGGUUCGAGUACCGUACGGAACG,0.541
10,GAUCCGUUGGCGUAAUGGUAACGCGUCUCCGUCCUAAGGAGAAGACUGCGGGUUCGAGUCCCGUACGGAACG,0.864
11,GAUCCGUUGGCGUAAUGGUAACGCGUCUCCAUCCUAAGGAGAAGACUGCGGGUUCGAGUCCCGUACGGAACG,0.815
12,GAUCCGUUGGCGUAAUGGUAACGCGUCUCCUUCCUAAGGAGAAGACUGCGGGUUCGAGUCCCGUACGGAACG,0.921
13,GAUCCGUUGGAGUAAUGGUAACGCGUCUCCCUCCUAACGAGAAGACUGCGGGUUCGAGUACCGUAUGGAACG,≤ 0.5
14,GAUCGGUUGGCGUAAUGGUAACGCGUCUCCCUCCUAAGGAGAAGACUGCGGGUUCGAGUCCCGAACGGAACG,≤ 0.5
15,GAUCCGUUGGCGUAAUGGUAACGCGUCUCCCUGCUAAGGAGCAGACUGCGGGUUCGAGUCCCAUACGGAACG,≤ 0.5
16,GAUCCGUUGGGGUAAUGGUAACGCGUCUCCGUCCUAAGGAGAAGACUGCGGGUUCGAGUCCCGUACGGAACG,0.6
17,GAUCCGUUGGGGUAAUGGUAACGCGUCUCCCUCGUAAGGAGAAGACUGCGGGUUCGAGUCCCGGACGGAACG,≤ 0.5
18,GAUCUGUUGGCGUAAUGGUAACGCGUCUCCAUCCUAAGGAGAAGACUGCGGGUUCGAGUCCUGUACGGAACG,≤ 0.5
19,GAUCCGUUGGCGUAAUGGUAACGGGUCUCCCUCCUACGGAGAAGACUGCGGGUUCGAGUCCCGUAUGGAACG,≤ 0.5
20,GAUCCGUUGGCGUAAUGGUAACGCGUGUCCCUCCUAAGGAGAAGACUGCGGGUUCGAGUCCCGUACGGAACG,0.764
21,GAUCAGUUGGCGUAAUGGUAACGCGUCUCCCUCCUAAGGAGAAGACUGCGGGUUCGAGUCCCGGAUGGAACG,≤ 0.5
22,GAUCCGUUGGGGUAAUGGUAACGCGUCUCCCUCUUAAGGAGUAGACUGGGGGUUCGAGUCCCGUACGGAACG,0.788
23,GAUCCGUUGGCGUAAUGGUAACGUGUCUUCCUUGUAAGGAGUAGACUGCGGGUUCGAAUCCCGUACGGAACG,0.56
24,GAUCAGUUGGCGUAAUGGUAACGCGUCUCCCUCCUAAGGAGAAGACUGCGGGUUCGAGUCCCGUACGCAACG,≤ 0.5
25,GAUCCGUUGGCGUAAUGGUAACGCGUCUCCAUCCUAAGGUGAAGACUGCGGGGUCCAGUCCGGUACGGAACG,≤ 0.5

row,Variant,yeast fitness
1,GAUCGGUUGGCGUAAUGGUAACGCGUCUCCCUCCUAAGGAAAUGACUGCGGGUGCGUGUCCCGUACGGAACG,≤ 0.5
2,GAUCCGUUGGCGUAAUGGUAACGGGUCUCCUUGCUAAGGAGCUGACUGCGGGUUCGAGUCCCGUUCGGAACG,≤ 0.5
3,GAUCCGUUGGUGUAAUAGUAACGCGUCUCCCUCCUAAGGAGAAGACUGCGGGUUCGAGUCCCGGACGGAACG,≤ 0.5
4,GAUCCGUUGGCGUAAUGGUAACGUGUCUCCCUCCUAAGGAGAAGACUGCGGGUUCGAGUCCCGUACGGAACG,0.95
5,GAUCAGUUGGCGUAAUGGUAACGCGUCUCCCUCCUAAGGAGAAGACUCCGGGUUGGAGUCCCGUAAGGAACG,≤ 0.5
6,GAUCCGUUGGCGUAAUGGUAACGGGUCUCCCUCCUACGGAGAAGACUGCGGGUUCCAGUCCCGUACGGAACG,≤ 0.5
7,GAUCCGUUGGCGUAAUGGUAACGCGUCUACCUCCUAAGGAGGAGACUGUGGGUACGAGUGCCGUACGAAACG,≤ 0.5
8,GAUCCGUUGGGGUAAUGGUAACGCGUCUCACUCCUAAGGAGAAUACUGCGGGUUCGGGUCCCGUACGGAACG,≤ 0.5
9,GAUCCGUUGGGGUAAUGGUAACGCGUCUCCUUCCUGAGGAGAAGACUGCGGGUUCGAGUCCCGUACGGAACG,0.646
10,GAUCUGUUGGUGUUAUAGUACCGCGUCUCCCUCCUAACGAGAAGACUGAGGGUUCGAGUCCCGUACGGAACG,≤ 0.5
11,GAUCCGUUGGCGUAAUGGUAACGCGUCUCCUUCCUAUGGAGAAGACUGCGGGUUCGAGUCCCGUACGGAACG,≤ 0.5
12,GAUCCGUUGGGGUAAUGGUAACGCGUCUCCCUCCGAAGGAGAAGACAACGGGUUCGAGUCCCGUUCGGAACG,≤ 0.5
13,GAUCCGUUGGCGUAAUGGUAACGCGUCUCCGUCCUAAGCAGGAGACUGUGGGUUCGAGUGCCGUACGGAACG,≤ 0.5
14,GAUCGGUUGGCGUAAUGGUAACGCGUCUCCCUCCUAAGGGGAAGACUGCGGGUUCGAGUCCCGUACGGAACG,0.564
15,GAUCCGUUGGUGUAAUGGUAACGCGUCUCCCUCCUAAGGAGAAGACUGCGGGUUCGAGUCCCGUACGGUACG,0.648
16,GAUCUGUUGGCGUAAUGGUAACGCGUCUCCCUCCUAAGGAGAAGACUGCGGGUUCGAGUCCCGUAUGGAACG,0.661
17,GAUCCGUUGGCGUAAUGGUAACGCGUAUCCCUCUUAAGGAGAAGACUGCGGGUUCGAGUCCCGUACGGAACG,≤ 0.5
18,GAUCCGUUGGCGUAAUGGUAACGUGUCUCCCUCCUAAGGAGAAGACCGCGGGUUCGAGUUCCGUACGGAACG,≤ 0.5
19,GAUCCGUUGGAGUAAUGGUAACGCGUCUCCCUCCUAAGGAGAAGAUUGUGGGUUCGAGUCCCGUACGGAACG,≤ 0.5
20,GAUCCGUUGGCGUAAUGGUAACGCGUUUCCCUCCUAAGGAGAAGACUGCGGGUUCGAGUCCCGUACAGAACG,0.531
21,GAUCCGUUGGCGUAAUGGUAACGCGUCUCCCUAUUAAGGAGAAGACUGCGGGUUCAAGUCCCGUACGGAACG,0.542
22,GAUCCGUUGGGGUAAUGGUAGCGCGUCUCCCUCCUAAGGAGAAGACUGCGGGUUCGAGUCCCGUUCGGAACG,≤ 0.5
23,GAUCGGUUGGCGUAAUGGUAACGCGUCUCCCUCCUAAGGAGAAGACUGCGGGUUCGAGUCCCCUACCGUACG,≤ 0.5
24,GAUCUGUUGGCGUAAUGGUAACGCGUCUCCCUCCUAAGGAGGAGAGUGCGGGUUCCAGUCACGUACGGAACG,≤ 0.5
25,GAUCCGUUGGGGUAAUGGCAACGCGUCUCCCUCCUAAGGAGAAGACUGCGGGUUCGAGUCCCGUACGGAACG,≤ 0.5
